Hits are enriched below; roughly 1.3% of the tested compounds scored in any of these assays.
LYPLA1 counter – blocks human lysophospholipase 1, a PME1 counter-screen. inhibition, % at 5.9 µM. 0.16% of 320,000 active. O75608. recombinant LYPLA1, FP-Rh probe fluorescence polarization;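 active means inhibition above the mean of all tested compounds plus 3 SD, set per campaign, cut at about 14% in these data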;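 further: inhibitors block serine hydrolase probe labeling of LYPLA1 so polarization falls; 0% = enzyme with DMSO and 100% = wells lacking LYPLA1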
PME-1 inh – PME-1 (human) inhibition; inhibition, % at 5.9 µM; 0.53% of 320,000 active; recombinant PME-1, FP-Rh probe fluorescence polarization; Q9Y570;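 active means inhibition above the campaign mean of all compounds plus 3 SD, cut at about 26% in these data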;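 further: competitive labeling of PME-1 active site by serine hydrolase directed probe; 0% = PME-1 with DMSO and 100% = wells lacking PME-1 enzyme; inhibitors block probe labeling so polarization falls and inhibition rises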
RBBP9 inhibitor – inhibitors of human serine hydrolase RBBP9; inhibition, % at 7.94 µM; 0.2% of 220,000 active; recombinant RBBP9, FP-Rh probe fluorescence polarization; AID 1515;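 active means inhibition above the campaign mean of all tested compounds plus 3 SD, cut at about 14% in these data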;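 further: plate controls were DMSO wells with RBBP9 for no effect and wells lacking RBBP9 protein for full effect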
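Controls: DMSO-treated enzyme wells and wells lacking RBBP9 | Material: RBBP9 protein | Technique: Fluorescence polarization | Replication: Single well per compound, no replicates | Buffer or medium: Tris-NaCl-Pluronic buffer, pH 8.0 | Timing: 30 min compound preincubation, 45 min probe labeling, 25 °C | Read-out basis: Percent inhibition from mP, scaled between DMSO and no-protein wells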
LYPLA2 inh – blocks human lysophospholipase 2, a PME1 counter-screen | inhibition, % at 5.9 µM | O95372 | AID 2177 | 0.38% of 320,000 active | recombinant LYPLA2, FP-Rh probe fluorescence polarization;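 active means inhibition above the screen-wide mean plus 3 SD, limit set per campaign, cut at about 26% in these data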;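 further: 0% = LYPLA2 with DMSO and 100% = wells lacking LYPLA2 enzyme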
Fam108B inh – Fam108B inhibition, counter-screen for RBBP9 inhibitors | recombinant Fam108B, FP-Rh probe fluorescence polarization | inhibition, % at 9.51 µM | 0.33% of 300,000 active | AID 1947;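 active means inhibition above the screen mean inhibition plus 3 SD, computed separately per campaign, cut at about 18% in these data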;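 further: inhibitors lower polarization as less probe binds the enzyme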
PAD4 FP inh – blocks human protein arginine deiminase 4; inhibition, % at 6.36 µM; 0.41% of 330,000 active; Q9UM07; recombinant PAD4, RCA probe fluorescence polarization; AID 485272;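 active means percent inhibition above a cutoff equal to the mean of all tested compounds plus 3 SD, cut at about 15% in these data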;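 further: 0% = PAD4 with RCA probe and DMSO and 100% = probe without PAD4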
Target sequence (Q9UM07 whole entry, looked up): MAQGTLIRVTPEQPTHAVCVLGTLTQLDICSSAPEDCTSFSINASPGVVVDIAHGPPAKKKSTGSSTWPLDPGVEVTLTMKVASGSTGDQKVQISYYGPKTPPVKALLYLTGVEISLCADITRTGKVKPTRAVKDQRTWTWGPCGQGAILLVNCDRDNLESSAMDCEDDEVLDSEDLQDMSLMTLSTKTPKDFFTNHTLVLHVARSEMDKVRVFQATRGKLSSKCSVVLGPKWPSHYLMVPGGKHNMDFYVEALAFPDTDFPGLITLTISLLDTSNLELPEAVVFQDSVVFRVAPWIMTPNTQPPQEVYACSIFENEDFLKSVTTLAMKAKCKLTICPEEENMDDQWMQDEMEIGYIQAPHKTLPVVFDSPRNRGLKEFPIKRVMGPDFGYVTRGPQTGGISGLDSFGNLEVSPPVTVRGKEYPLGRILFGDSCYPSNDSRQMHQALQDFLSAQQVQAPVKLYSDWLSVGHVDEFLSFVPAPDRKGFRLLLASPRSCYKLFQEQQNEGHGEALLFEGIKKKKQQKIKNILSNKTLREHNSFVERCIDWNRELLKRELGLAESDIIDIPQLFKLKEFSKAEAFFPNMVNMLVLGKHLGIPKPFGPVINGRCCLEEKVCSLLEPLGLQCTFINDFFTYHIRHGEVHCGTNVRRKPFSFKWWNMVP
Fam108b inh conf – confirmation of mouse Fam108b serine hydrolase inhibitors. shares compounds with Fam108B inh. recombinant Fam108b, FP-Rh probe fluorescence polarization. inhibition, % at 9.51 µM. 44% of 930 active. AID 1978;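 active means inhibition above a limit from the primary screen, the mean over all compounds plus 3 SD, cut at about 19% in these data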;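 further: 0% = median of active Fam108b wells and 100% = catalytically dead S170A mutant; inhibitors free the probe so polarization falls as inhibition rises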
Fam108b ABPP HTS – inhibits mouse Fam108b in gel-based ABPP | shares compounds with Fam108B inh | recombinant Fam108b, fluorophosphonate probe | inhibition, % at 20 µM | 44% of 260 active; in the data active means inhibition above about 40%
LYPLA1 conf – counter-screen for PME1 inhibitors: confirmation of human LYPLA1 inhibitors | shares compounds with LYPLA1 counter | recombinant LYPLA1, FP-Rh probe fluorescence polarization | inhibition, % at 5.9 µM | 69% of 480 active;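 active means mean inhibition across replicates above the hit cutoff set in the primary screen, cut at about 15% in these data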;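 further: loss of FP-Rh probe labeling of LYPLA1 seen as lower polarization; 0% = LYPLA1 with DMSO and 100% = wells lacking LYPLA1 enzyme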
LYPLA2 confirm – LYPLA2 (human) inhibition, confirmation counter-screen | shares compounds with LYPLA2 inh | 72% of 1,100 active | recombinant LYPLA2, FP-Rh probe fluorescence polarization | inhibition, % at 5.9 µM | AID 2232;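 active means mean inhibition across replicates above the hit cutoff set in the primary screen, cut at about 26% in these data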;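 further: blocked labeling of the enzyme by serine hydrolase FP-Rh probe lowers polarization; 0% = enzyme with DMSO and 100% = wells lacking LYPLA2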
PAD4 confirm – confirmation of human PAD4 inhibitors | shares compounds with PAD4 FP inh | recombinant PAD4, RCA probe fluorescence polarization | inhibition, % at 6.36 µM | 28% of 1,200 active | AID 488796;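 active means mean inhibition across replicates above the hit cutoff set by the earlier primary screen, cut at about 15% in these data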;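 further: inhibitors block active-site labeling by the probe so polarization falls; 0% = PAD4 with probe and DMSO and 100% = probe without PAD4 enzyme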
The depositor's hits bear a star.

For Cc1nc2ccccc2c(=O)n1N=C/C=C/c1ccccc1 the results were Fam108b ABPP HTS 0.
For COc1cc(Br)c(C(=O)c2nccc3cc(OC)c(OC)cc23)cc1OC the results were LYPLA1 counter 44*, PME-1 inh 22, LYPLA2 inh 57*, Fam108B inh 63*, PAD4 FP inh 73*, Fam108b inh conf 62*, Fam108b ABPP HTS 0, LYPLA1 conf 16*, LYPLA2 confirm 85* and PAD4 confirm 59*.
Cc1nnc(SCC(=O)Nc2cccc(Cl)c2)n1CC1CCCO1 (configuration not stated) was read as LYPLA1 counter 1, PME-1 inh -4, LYPLA2 inh 4, Fam108B inh -2 and PAD4 FP inh 1.
For O=C(O)Cc1ccc(NC(=O)COc2ccc3ccccc3c2)cc1 the results were LYPLA1 counter -5, PME-1 inh 3, LYPLA2 inh -2, Fam108B inh -4 and PAD4 FP inh 0.
O=C1C(Cl)=C(N2CCC(C(=O)O)CC2)C(=O)c2ccccc21 was read as LYPLA1 counter 2, PME-1 inh 17, RBBP9 inhibitor -6, LYPLA2 inh 40*, Fam108B inh 29*, PAD4 FP inh 20*, Fam108b inh conf 52*, Fam108b ABPP HTS 60*, LYPLA2 confirm 37* and PAD4 confirm 15*.
`Cc1ccc(S(=O)(=O)/N=C2/C=C(Sc3ncn[nH]3)C(=O)c3ccccc32)cc1` gave LYPLA1 counter 6, PME-1 inh 46*, RBBP9 inhibitor 1, LYPLA2 inh 47*, Fam108B inh 80*, PAD4 FP inh 39*, Fam108b inh conf 65*, LYPLA2 confirm 57* and PAD4 confirm 10.
`O=C(NN=Cc1cc(Cl)c(O)c(Cl)c1)c1cc2c(ccc3ccccc32)o1` gave Fam108b ABPP HTS 0.
Screening CC1=NN(c2ccc(S(=O)(=O)O)cc2Cl)C(=O)C1 returned LYPLA1 counter -1, PME-1 inh -5, RBBP9 inhibitor 3, LYPLA2 inh 1, Fam108B inh 1 and PAD4 FP inh -17.
For O=S(=O)(Nc1ccc(-c2csc(-c3ccccc3)n2)cc1)c1ccccc1 the results were LYPLA1 counter -13, PME-1 inh -47, RBBP9 inhibitor -36, LYPLA2 inh -38, Fam108B inh -27 and PAD4 FP inh -5.
Screening Cc1cc2c(N)cccc2nn1 returned LYPLA1 counter 47*, PME-1 inh 58*, RBBP9 inhibitor 4, LYPLA2 inh 52*, Fam108B inh 25*, PAD4 FP inh 120*, Fam108b inh conf 16, LYPLA1 conf 3, LYPLA2 confirm 46* and PAD4 confirm -2.
`COc1ccc(S(=O)(=O)N2CCC(C(=O)NCc3ccncc3)CC2)cc1C` gave LYPLA1 counter 0, PME-1 inh 2, LYPLA2 inh 1, Fam108B inh -2 and PAD4 FP inh 0.
Screening O=C1C(Cl)=C(Nc2ccc3cn[nH]c3c2)C(=O)c2ccccc21 returned LYPLA1 counter 0, PME-1 inh 29*, RBBP9 inhibitor 13, LYPLA2 inh 15, Fam108B inh 20*, PAD4 FP inh 48*, Fam108b inh conf 31*, Fam108b ABPP HTS 70* and PAD4 confirm 15*.
`O=C(/C=C/c1ccccc1)N1CCN(CCN2C(=O)c3cccc4cccc(c34)C2=O)CC1` gave LYPLA1 counter 37*, PME-1 inh -3, RBBP9 inhibitor -3, LYPLA2 inh 64*, Fam108B inh -3, PAD4 FP inh -2, LYPLA1 conf 35* and LYPLA2 confirm 59*.
`COC(=O)c1ccccc1NC1=C/C(=N\S(=O)(=O)c2ccc(C(=O)O)cc2)c2ccccc2C1=O` gave LYPLA1 counter 13, PME-1 inh 21, LYPLA2 inh 26*, Fam108B inh 57*, PAD4 FP inh 25*, Fam108b inh conf 72*, Fam108b ABPP HTS 15 and PAD4 confirm 66*.
`CCOC(=O)c1c(N)sc2c1CCN(CCc1ccccc1)C2` gave LYPLA1 counter 0, PME-1 inh -3, LYPLA2 inh 1, Fam108B inh -1 and PAD4 FP inh -6.
Screening COc1ccc(OC)c(NC(=O)C(=O)NNC(=O)C23CC4CC(CC(C4)C2)C3)c1 returned LYPLA1 counter 0, PME-1 inh 1, RBBP9 inhibitor -9, LYPLA2 inh 2, Fam108B inh 1 and PAD4 FP inh 2.
For COCCN1C(=O)c2cc(C(=O)Nc3ccc(OC)c(OC)c3)ccc2C1Nc1ccc(OC)c(OC)c1 (configuration not stated) the results were LYPLA1 counter -2, PME-1 inh -2, RBBP9 inhibitor -6, LYPLA2 inh 2, Fam108B inh 1 and PAD4 FP inh 3.
`CC1=CC(C)(C)N2C(=O)C3(SCC(=O)N3c3ccc(F)cc3)c3cc(C)cc1c32` (configuration not stated) gave LYPLA1 counter 0, PME-1 inh 7, RBBP9 inhibitor 2, LYPLA2 inh -4, Fam108B inh 1 and PAD4 FP inh 0.
O=C(O)c1cccc(-c2ccc(/C=N/Nc3ccc([N+](=O)[O-])cc3)o2)c1 was read as LYPLA1 counter 10, PME-1 inh 33*, RBBP9 inhibitor 12, LYPLA2 inh 31*, Fam108B inh 23*, PAD4 FP inh -3, Fam108b inh conf 20* and LYPLA2 confirm 27*.
O=C1c2cccc3c(O)ccc(c23)C(=O)N1Cc1ccccc1 was read as LYPLA1 counter 21*, PME-1 inh 26, RBBP9 inhibitor -1, LYPLA2 inh 31*, Fam108B inh 28*, PAD4 FP inh 40*, Fam108b inh conf 28*, LYPLA1 conf 24* and PAD4 confirm 50*.
For C/C(=N/NC(=O)CSc1nc2ccccc2s1)c1ccncc1 the results were LYPLA1 counter -2, PME-1 inh 1, RBBP9 inhibitor -3, LYPLA2 inh 0, Fam108B inh 0 and PAD4 FP inh 4.
`CC1=CN2C(=N)/C(=C/c3ccc([N+](=O)[O-])o3)C(=O)N=C2S1` gave LYPLA1 counter 17*, PME-1 inh 33*, RBBP9 inhibitor 3, LYPLA2 inh 23, Fam108B inh 19*, PAD4 FP inh -23, Fam108b inh conf 2 and LYPLA1 conf -3.

Bioassay records (PubChem)
